Calls of active or inactive are those of the source. No cut-off for these calls is given here.
Columns and labels:
Melanocortin receptor 4 [1] = target: T1, Melanocortin receptor 4 (Homo sapiens, UniProt P32245); assay: Displacement of Eu-NDP-alpha-MSH from human MC4R expressed in HEK293 cells after 2 hrs by time resolved fluorescence assay; type: cell-based
Melanocortin receptor 4 [2] = target: T1, Melanocortin receptor 4; assay: Agonist activity at of human MC4R expressed in HEK293 cells assessed as cAMP level at 10^-7 to 10^-12 M after 15 mins by chemiluminescent assay relative to 5% forskolin response; type: functional, cell-based
Summary of the method: (§1)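 Same cAMP immunoassay in HEK293/hMC4R cells (1mM IBMX, 15 min ligand at 37°C, basal subtracted). For each ligand, the concentration giving cAMP at 5%, 10% or 25% of the 10 μM forskolin maximum was found. Receptor occupancy there was computed as [RL] = Bmax × [L]/([L] + Kd), with Kd from the Eu-NDP-α-MSH competition binding assays.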

Melanocortin receptor 4 [3] = target: T1, Melanocortin receptor 4; assay: Agonist activity at human MC4R expressed in HEK293 cells assessed as increase in cAMP production at 10^-7 to 10^-12 M after 15 mins by chemiluminescent assay; type: functional, cell-based
Summary of the method: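 HEK293/hMC4R cells in DMEM with 10% SCS, seeded 3 days ahead. Cells pre-incubated 10 min at 37°C with 1mM IBMX, then 8 ligand concentrations given for 15 min at 37°C. Lysed 25 min at 37°C. cAMP measured by competitive chemiluminescent immunoassay (AP conjugate, anti-cAMP antibody) against a same-run standard curve, basal subtracted. Triplicate wells, 3 experiments.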

Melanocortin receptor 4 [4] = target: T1, Melanocortin receptor 4; assay: Agonist activity at of human MC4R expressed in HEK293 cells assessed as cAMP level at 10^-7 to 10^-12 M after 15 mins by chemiluminescent assay relative to 10% forskolin response; type: functional, cell-based; summary of the method: as §1

T1 sequence (P32245 whole entry): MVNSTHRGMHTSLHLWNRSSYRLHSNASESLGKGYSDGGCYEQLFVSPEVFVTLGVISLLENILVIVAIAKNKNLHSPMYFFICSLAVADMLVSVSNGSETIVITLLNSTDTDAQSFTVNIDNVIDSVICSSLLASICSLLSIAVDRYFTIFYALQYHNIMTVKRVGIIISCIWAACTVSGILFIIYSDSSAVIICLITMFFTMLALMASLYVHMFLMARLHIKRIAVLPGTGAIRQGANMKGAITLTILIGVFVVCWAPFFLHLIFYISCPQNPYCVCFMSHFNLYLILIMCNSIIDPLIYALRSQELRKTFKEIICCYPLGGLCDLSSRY

SMILES: C#CCCCC(=O)N[C@@H](Cc1cnc[nH]1)C(=O)N[C@H](Cc1ccccc1)C(=O)N[C@@H](CCCNC(=N)N)C(=O)N[C@@H](Cc1c[nH]c2ccccc12)C(=O)Nc1cn(CC(=O)NCCCC(CCCNC(=O)Cn2cc(NC(=O)[C@H](Cc3c[nH]c4ccccc34)NC(=O)[C@H](CCCNC(=N)N)NC(=O)[C@@H](Cc3ccccc3)NC(=O)[C@H](Cc3cnc[nH]3)NC(=O)CCC#C)nn2)(NC(=O)CNC(C)=O)C(=O)NCCC(N)=O)nn1 (some centres not stated)
- IC50 (Melanocortin receptor 4 [1]): 310 nM
- Activity (Melanocortin receptor 4 [2]): 12000 pmol
- Activity (Melanocortin receptor 4 [3]): Active
- Activity (Melanocortin receptor 4 [4]): 45000 pmol

SMILES: C#CCCCC(=O)N[C@@H](Cc1cnc[nH]1)C(=O)N[C@H](Cc1ccccc1)C(=O)N[C@@H](CCCNC(=N)N)C(=O)N[C@@H](Cc1c[nH]c2ccccc12)C(=O)Nc1cn(CC(=O)NCCCC(CCCNC(=O)Cn2cc(NC(=O)[C@H](Cc3c[nH]c4ccccc34)NC(=O)[C@H](CCCNC(=N)N)NC(=O)[C@@H](Cc3ccccc3)NC(=O)[C@H](Cc3cnc[nH]3)NC(=O)CCC#C)nn2)(NC(=O)CNC(=O)Cn2cc(NC(=O)[C@H](Cc3c[nH]c4ccccc34)NC(=O)[C@H](CCCNC(=N)N)NC(=O)[C@@H](Cc3ccccc3)NC(=O)[C@H](Cc3cnc[nH]3)NC(=O)CCC#C)nn2)C(=O)NCCC(N)=O)nn1 (some centres not stated)
- Activity (Melanocortin receptor 4 [2]): 14000 pmol
- Activity (Melanocortin receptor 4 [3]): Active
- Activity (Melanocortin receptor 4 [4]): 75000 pmol
